# Measured values of several laboratories.
# Protocols differ between the studies behind these lines.
# Method: competition with immobilised ligand
# RPS6KA5 N-terminal kinase domain: Ribosomal protein S6 kinase alpha-5, N-terminal kinase domain (RPS6KA5, Homo sapiens, UniProt O75582)
# RPS6KA5 C-terminal kinase domain: Ribosomal protein S6 kinase alpha-5, C-terminal kinase domain (RPS6KA5, Homo sapiens, UniProt O75582)
Compound,target,test,conditions,remaining binding [%]
COc1ncc2cc3ccccc3nc2c1C#N,RPS6KA5 N-terminal kinase domain,cell-free assay,5 µM,91
O=C(NCCCN1CCOCC1)c1ccc(Nc2nccc(-c3cc4ccccc4s3)n2)cc1,RPS6KA5 N-terminal kinase domain,binding,1 µM,100
O=c1nc(-c2ccccn2)sc2ccccc12,RPS6KA5 C-terminal kinase domain,binding,1 µM,88
Nc1ncc2c(n1)-c1c([nH]c3ccc(C#CC4CC4)cc13)CCCC2,RPS6KA5 N-terminal kinase domain,binding,1 µM,93
O=C(c1ccc(Nc2ncc(Cl)c(-c3cc4ccccc4s3)n2)cc1)N1CCC(N2CCCC2)CC1,RPS6KA5 N-terminal kinase domain,binding,1 µM,100
CN(C)c1nccc(-c2cnc3ncccn23)n1,RPS6KA5 C-terminal kinase domain,binding,1 µM,100
CC(=O)N1CCC(c2ccc(C(=O)NC3=NCCN3)cc2C(F)(F)F)CC1,RPS6KA5 N-terminal kinase domain,cell-free assay,1 µM,100
O=C(NCCCN1CCOCC1)c1ccc(Nc2ncc(Cl)c(-c3ccc(Cl)s3)n2)cc1,RPS6KA5 C-terminal kinase domain,binding,1 µM,54
CN(C)c1nccc(-c2cnn3ncccc23)n1,RPS6KA5 C-terminal kinase domain,binding,1 µM,98
O=C(c1ccc(Nc2nccc(-c3cc4ccccc4s3)n2)cc1)N1CCC(N2CCCC2)CC1,RPS6KA5 N-terminal kinase domain,binding,1 µM,100
CSc1cccnc1N1CCN(Cc2nc3ccccc3[nH]2)CC1,RPS6KA5 C-terminal kinase domain,cell-free assay,1 µM,100
F[C@@H]1CCN(c2nccc(-c3cnn4ncccc34)n2)C1,RPS6KA5 C-terminal kinase domain,binding,1 µM,73
O=C(O)c1cc(-c2ccc(C3CCNCC3)cc2)c2ccc(-c3ccc(C(F)(F)F)cc3)cc2c1,RPS6KA5 C-terminal kinase domain,cell-free assay,1 µM,100
COc1cnc(Nc2cccc(S(N)(=O)=O)c2)nc1N1CCN(c2ccccc2)C(=O)C1,RPS6KA5 C-terminal kinase domain,binding,1 µM,100
N[C@@H]1CCN(c2nccc(-c3cnn4ncccc34)n2)C1,RPS6KA5 C-terminal kinase domain,binding,1 µM,100
O=C(Nc1c[nH]nc1C(=O)NC1CCNCC1)c1cc(F)cc(F)c1,RPS6KA5 N-terminal kinase domain,binding,1 µM,96
CN(CCCC(F)(F)F)c1nccc(-c2cnn3ncccc23)n1,RPS6KA5 N-terminal kinase domain,binding,1 µM,100
c1cncc(-c2cccc(Nc3nccc(NC4CCCCC4)n3)c2)c1,RPS6KA5 C-terminal kinase domain,binding,10 µM,100
CNC(=O)[C@@H]1CC[C@@H](n2c(-c3ccc4cnccc4c3)nc3ccc(C(=O)NCc4cccc(C(N)=O)c4)cc32)C1,RPS6KA5 N-terminal kinase domain,binding,1 µM,100
Cc1c[nH]c2nccc(Oc3c(F)cc(Nc4cc(Cl)nc(N)n4)cc3F)c12,RPS6KA5 N-terminal kinase domain,cell-free assay,0.1 µM,100
Cc1cnn2ncc(-c3ccnc(N(C)C)n3)c2c1,RPS6KA5 N-terminal kinase domain,binding,1 µM,100
O=C(NCC1CCOCC1)c1n[nH]cc1NC(=O)c1c(F)cccc1F,RPS6KA5 C-terminal kinase domain,binding,1 µM,94
C[C@@H](c1ccc(-n2cnc3c(N)ncnc32)cc1)N1CCc2nn(C)c(Cc3ccccc3)c2C1=O,RPS6KA5 N-terminal kinase domain,binding,0.1 µM,95
C=CC(=O)N1CCC(C(=O)NCC(=O)N2CCN(c3nc(-c4cnc(N)nc4C(F)F)nc(N4CCOCC4)n3)CC2)CC1,RPS6KA5 C-terminal kinase domain,binding,1 µM,100
COc1cnc(Nc2cccc(S(N)(=O)=O)c2)nc1N1CCN(c2ccccc2)CC1,RPS6KA5 C-terminal kinase domain,binding,1 µM,97
Cc1cnc(Nc2ccc(C(=O)N3CCC(N4CCCC4)CC3)cc2)nc1-c1cc2ccccc2s1,RPS6KA5 C-terminal kinase domain,binding,1 µM,96
c1ccc(N2CCN(Cc3nc4ccccc4[nH]3)CC2)nc1,RPS6KA5 C-terminal kinase domain,binding,1 µM,100
COc1ccnn2ncc(-c3ccnc(N(C)C)n3)c12,RPS6KA5 C-terminal kinase domain,binding,1 µM,100
O=C(Nc1cccnn1)N1CC(C/C=C/c2cncc(Oc3ccc(C(F)(F)F)cn3)n2)C1,RPS6KA5 N-terminal kinase domain,cell-free assay,1 µM,100
CCN1CCN(Cc2ccc(C(=O)Nc3ccc(C)c(Oc4ccc5c(c4)CC(=O)N5)c3)cc2C(F)(F)F)CC1,RPS6KA5 C-terminal kinase domain,binding,1 µM,100
O=C(c1ccc(Nc2ncc(Cl)c(-c3ccc(Cl)s3)n2)cc1)N1CCC(N2CCCC2)CC1,RPS6KA5 N-terminal kinase domain,binding,1 µM,100
NS(=O)(=O)c1cc(NC(=O)C2(c3ccccc3Cl)CC2)ccc1Oc1cccc(Cl)c1,RPS6KA5 N-terminal kinase domain,cell-free assay,1 µM,100
